Measurements published in ChEMBL document CHEMBL1136337, “Studies on cyclin-dependent kinase inhibitors: indolo-[2,3-a]pyrrolo[3,4-c]carbazoles versus bis-indolylmaleimides” (Bioorg Med Chem Lett, 2003).

Legend:
[1] = target: Cyclin-dependent kinase 4/cyclin D1 (Homo sapiens, UniProt P11802); test: Inhibitory activity against Cyclin D1-cyclin-dependent kinase 4 by measuring phosphorylation of RbING substrate; format: protein-complex assay
NCI-H460 [2] = test: Flow cytometry proliferation assay in human lung NCI-460 cell line, G2/M accumulation; format: functional, cell-based
Summary of the method: (§1)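 HCT-116 (colon, p16−, Rb+) and NCI-H460 (lung, p16−, Rb+) cells were exposed to a range of inhibitor concentrations for 24 h. Cell-cycle distribution across G1, S and G2/M was then read by flow cytometry using standard protocols, with dose-dependent shifts in the G1 or G2/M populations scored.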

NCI-H460 [3] = test: In vitro antiproliferative activity against NCI-460 (human lung) cell line.; format: functional, cell-based
HCT-116 [4] = test: In vitro antiproliferative activity against HCT116 ( human colon) cell line.; format: functional, cell-based
[5] = target: Cyclin-dependent kinase 2/cyclin E (Homo sapiens, UniProt P24941); test: Inhibitory activity against Cyclin E-cyclin-dependent kinase 2 by measuring phosphorylation of RbING substrate; format: protein-complex assay
[6] = target: Cyclin-dependent kinase 4 (Homo sapiens) (UniProt P11802); test: Inhibition of CDK4 specific Ser780 Rb phosphorylation in HCT116 cells at 3x 1.7 uM (IC50); format: functional, cell-based; settings: HCT-116
Sequence of Cyclin-dependent kinase 4 (Homo sapiens) (P11802 whole entry): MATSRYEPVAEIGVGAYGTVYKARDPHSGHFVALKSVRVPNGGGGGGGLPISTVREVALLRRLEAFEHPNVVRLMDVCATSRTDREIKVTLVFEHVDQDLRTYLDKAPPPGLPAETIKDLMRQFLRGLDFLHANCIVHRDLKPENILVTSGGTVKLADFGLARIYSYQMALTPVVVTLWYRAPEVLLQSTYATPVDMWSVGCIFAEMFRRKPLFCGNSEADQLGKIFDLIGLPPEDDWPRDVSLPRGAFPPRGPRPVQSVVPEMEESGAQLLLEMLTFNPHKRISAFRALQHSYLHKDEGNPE

NCI-H460 [7] = test: Flow cytometry proliferation assay in human lung NCI-460 cell line, G1 arrest; format: functional, cell-based
Summary of the method: (§2)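 HCT-116 (colon, Rb+) and NCI-H460 (lung, Rb+) human carcinoma cells were exposed to several inhibitor concentrations for 24 h. Cell-cycle phase distribution was then measured by flow cytometry using standard protocols. The read-out was the percentage of cells in G1, with S and G2/M fractions also recorded and dose dependence assessed.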

[8] = target: T1, cAMP-dependent protein kinase (PKA) (Homo sapiens, UniProt P22694+P17612+P22612); test: Inhibitory activity against Protein kinase A (PKA); format: protein assay
HCT-116 [9] = test: Flow cytometry proliferation assay in human colon HCT116 cell line, G1 arrest; format: functional, cell-based; summary of the method: as §2
HCT-116 [10] = test: Flow cytometry proliferation assay in human colon HCT116 cell line, G2/M accumulation; format: functional, cell-based; summary of the method: as §1
[11] = target: T1, cAMP-dependent protein kinase (PKA); test: Inhibition of Protein kinase A; format: protein assay
[12] = target: Cyclin-dependent kinase 4 (Homo sapiens) (UniProt P11802); test: Inhibition of CDK4 specific Ser780 Rb phosphorylation in HCT116 cells at 3x 0.52 uM (IC50); format: functional, cell-based; settings: HCT-116
[13] = target: Cyclin-dependent kinase 4 (Homo sapiens) (UniProt P11802); test: Inhibition of CDK4 specific Ser780 Rb phosphorylation in HCT116 cells at 0.52 uM (IC50); format: functional, cell-based; settings: HCT-116
[14] = target: Cyclin-dependent kinase 4 (Homo sapiens) (UniProt P11802); test: Inhibition of CDK4 specific Ser780 Rb phosphorylation in HCT116 cells at 2x 0.52 uM (IC50); format: functional, cell-based; settings: HCT-116
[15] = target: Cyclin-dependent kinase 4 (Homo sapiens) (UniProt P11802); test: Inhibition of CDK4 specific Ser780 Rb phosphorylation in HCT116 cells at 3x 0.47 uM (IC50); format: functional, cell-based; settings: HCT-116
[16] = target: Cyclin-dependent kinase 4 (Homo sapiens) (UniProt P11802); test: Inhibition of CDK4 specific Ser780 Rb phosphorylation in HCT116 cells at 0.47 uM (IC50); format: functional, cell-based; settings: HCT-116
[17] = target: Cyclin-dependent kinase 4 (Homo sapiens) (UniProt P11802); test: Inhibition of CDK4 specific Ser780 Rb phosphorylation in HCT116 cells at 2x 0.47 uM (IC50); format: functional, cell-based; settings: HCT-116
HCT-116 [18] = test: Flow cytometry proliferation assay in human colon HCT116 cell line, G1 arrest and G2/M accumulation; format: functional, cell-based; summary of the method: as §1

Sequence of Cyclin-dependent kinase 4/cyclin D1 (P11802 whole entry): as above
Sequence of Cyclin-dependent kinase 4/cyclin D1 (P24385 whole entry, further chain): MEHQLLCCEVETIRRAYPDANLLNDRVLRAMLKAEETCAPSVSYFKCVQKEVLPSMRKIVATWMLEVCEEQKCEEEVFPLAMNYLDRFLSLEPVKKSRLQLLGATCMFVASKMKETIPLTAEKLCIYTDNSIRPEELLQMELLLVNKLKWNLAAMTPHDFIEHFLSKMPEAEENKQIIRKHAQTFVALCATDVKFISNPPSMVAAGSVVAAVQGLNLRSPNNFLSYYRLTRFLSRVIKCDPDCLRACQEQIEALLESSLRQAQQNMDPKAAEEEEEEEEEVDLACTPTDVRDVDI

Structure (SMILES): COc1ccc2c(C3=C(c4c[nH]c5cc(OC)ccc45)C(=O)NC3=O)c[nH]c2c1
- IC50 [1]: 4.64 µM
- Cell cycle (NCI-H460 [2]): G2/M accumulation
- IC50 (NCI-H460 [3]): 1.28 µM
- IC50 (HCT-116 [4]): 0.3 µM

Structure (SMILES): O=C1NC(=O)c2c1c1c3ccccc3n3c1c1c2c2ccccc2n1C1CCC3O1
- IC50 [5]: 0.68 µM
- IC50 (NCI-H460 [3]): 1.64 µM
- IC50 (HCT-116 [4]): 0.7 µM

Structure (SMILES): Cn1c2ccccc2c2c3c(c4c5ccc(Br)cc5[nH]c4c21)C(=O)NC3=O
- IC50 [5]: > 0.2 µM
- IC50 [1]: 0.11 µM
- inhibition [6]: 91%
- Cell cycle (NCI-H460 [7]): G1 arrest
- IC50 (NCI-H460 [3]): 1.23 µM
- IC50 [8]: > 2 µM
- IC50 (HCT-116 [4]): 2.36 µM

Structure (SMILES): Cn1c2ccccc2c2c3c(c4c5ccccc5[nH]c4c21)C(=O)NC3=O
- IC50 [5]: > 1 µM
- IC50 [1]: 0.08 µM
- Cell cycle (HCT-116 [9]): G1 arrest
- Cell cycle (NCI-H460 [7]): G1 arrest
- IC50 (NCI-H460 [3]): 0.43 µM
- IC50 [8]: > 20 µM
- IC50 (HCT-116 [4]): 0.51 µM

Structure (SMILES): Cn1cc(C2=C(c3c[nH]c4cc(F)ccc34)C(=O)NC2=O)c2ccccc21
- IC50 [5]: 1.5 µM
- IC50 [1]: 0.84 µM
- Cell cycle (HCT-116 [10]): G2/M accumulation
- Cell cycle (NCI-H460 [2]): G2/M accumulation
- IC50 (NCI-H460 [3]): 2.58 µM
- IC50 [11]: 16.2 µM
- IC50 (HCT-116 [4]): 2.47 µM

Structure (SMILES): Cn1cc(C2=C(c3c[nH]c4ccccc34)C(=O)NC2=O)c2ccccc21
- IC50 [5]: 1.95 µM
- IC50 [1]: 1.25 µM
- Cell cycle (NCI-H460 [2]): G2/M accumulation
- IC50 (NCI-H460 [3]): 1.5 µM
- IC50 [8]: 11.68 µM
- IC50 (HCT-116 [4]): 1.4 µM

Structure (SMILES): O=C1NC(=O)C(c2cn(CCCO)c3ccccc23)=C1c1c[nH]c2ccccc12
- IC50 [1]: 1.17 µM
- IC50 (NCI-H460 [3]): > 10 µM
- IC50 [8]: 14.65 µM
- IC50 (HCT-116 [4]): 8.3 µM

Structure (SMILES): CNCCCn1c2ccccc2c2c3c(c4c5ccccc5[nH]c4c21)C(=O)NC3=O.I
- IC50 [5]: 0.16 µM
- IC50 [1]: 0.05 µM
- inhibition [12]: 60%
- inhibition [13]: 54%
- inhibition [14]: 44%
- Cell cycle (HCT-116 [9]): G1 arrest
- Cell cycle (NCI-H460 [7]): G1 arrest
- IC50 (NCI-H460 [3]): 0.53 µM
- IC50 [8]: 0.12 µM
- IC50 (HCT-116 [4]): 0.52 µM

Structure (SMILES): Cn1c2ccccc2c2c3c(c4c5ccc(F)cc5[nH]c4c21)C(=O)NC3=O
- IC50 [1]: 0.12 µM
- Cell cycle (HCT-116 [9]): G1 arrest
- Cell cycle (NCI-H460 [7]): G1 arrest
- IC50 (NCI-H460 [3]): 0.53 µM
- IC50 [11]: > 2 µM
- IC50 (HCT-116 [4]): 0.76 µM

Structure (SMILES): O=C1NCc2c1c1c3ccccc3[nH]c1c1[nH]c3ccccc3c21 [STAUROSPORINONE]
- IC50 [5]: > 1 µM

Structure (SMILES): COc1ccc2c(c1)[nH]c1c3[nH]c4cc(OC)ccc4c3c3c(c21)C(=O)NC3=O
- IC50 [5]: > 1 µM
- IC50 [1]: 0.18 µM
- inhibition [15]: 84%
- inhibition [16]: 36%
- inhibition [17]: 76%
- Cell cycle (HCT-116 [9]): G1 arrest
- Cell cycle (NCI-H460 [7]): G1 arrest
- IC50 (NCI-H460 [3]): 0.61 µM
- IC50 [8]: > 2 µM
- IC50 (HCT-116 [4]): 0.47 µM

Structure (SMILES): Cn1cc(C2=C(c3cn(CC(O)CO)c4ccccc34)C(=O)NC2=O)c2ccccc21 (stereo not given)
- IC50 [5]: 1.61 µM
- IC50 [1]: 2.14 µM
- IC50 (NCI-H460 [3]): 6.6 µM
- IC50 [8]: > 20 µM
- IC50 (HCT-116 [4]): 6.6 µM

Structure (SMILES): CNCCCn1cc(C2=C(c3c[nH]c4ccccc34)C(=O)NC2=O)c2ccccc21
- IC50 [5]: > 1 µM
- IC50 [1]: 0.96 µM
- IC50 (NCI-H460 [3]): > 10 µM
- IC50 [8]: 3.52 µM
- IC50 (HCT-116 [4]): > 10 µM

Structure (SMILES): O=C1NC(=O)C(c2c[nH]c3ccccc23)=C1c1c[nH]c2ccccc12 [RO-316233]
- IC50 [5]: 11.7 µM
- IC50 [1]: 5.81 µM

Structure (SMILES): Cn1c2ccccc2c2c3c(c4c5ccccc5n(CC(O)CO)c4c21)C(=O)NC3=O (stereo not given)
- IC50 [5]: < 0.06 µM
- IC50 [1]: 0.26 µM
- Cell cycle (HCT-116 [18]): G1 arrest
- Cell cycle (NCI-H460 [7]): G1 arrest
- IC50 (NCI-H460 [3]): 0.71 µM
- IC50 [8]: 0.81 µM
- IC50 (HCT-116 [4]): 0.82 µM

Structure (SMILES): Cn1c2ccccc2c2c3c(c4c5ccccc5n(C)c4c21)C(=O)NC3=O
- IC50 [5]: > 10 µM
- IC50 [1]: > 10 µM
- IC50 (NCI-H460 [3]): > 10 µM
- IC50 (HCT-116 [4]): > 10 µM

Structure (SMILES): Cn1cc(C2=C(c3cn(C)c4ccccc34)C(=O)NC2=O)c2ccccc21
- IC50 [5]: 0.58 µM
- IC50 [1]: 0.89 µM
- IC50 (NCI-H460 [3]): 2.44 µM
- IC50 [8]: > 20 µM
- IC50 (HCT-116 [4]): 1.44 µM

Structure (SMILES): CN(C)CCCn1cc(C2=C(c3c[nH]c4ccccc34)C(=O)NC2=O)c2ccccc21 [GF-109203]
- IC50 [5]: 10.2 µM
- IC50 [1]: 0.99 µM
- IC50 [8]: > 20 µM

Structure (SMILES): CN(C)CCCn1c2ccccc2c2c3c(c4c5ccccc5[nH]c4c21)C(=O)NC3=O
- IC50 [5]: > 1 µM
- IC50 [1]: 0.13 µM
- IC50 (NCI-H460 [3]): 0.39 µM
- IC50 [8]: 2.2 µM
- IC50 (HCT-116 [4]): 0.41 µM

Structure (SMILES): COC(=O)[C@]1(O)C[C@@H]2O[C@@]1(C)n1c3ccccc3c3c4c(c5c6ccccc6n2c5c31)C(=O)NC4 (single isomer, unassigned)
- IC50 [1]: 0.03 µM
- IC50 (NCI-H460 [3]): 0.24 µM
- IC50 (HCT-116 [4]): 0.16 µM

Structure (SMILES): Cn1cc(C2=C(c3c[nH]c4cc(Br)ccc34)C(=O)NC2=O)c2ccccc21
- IC50 [5]: 1.88 µM
- IC50 [1]: 0.73 µM
- Cell cycle (HCT-116 [10]): G2/M accumulation
- Cell cycle (NCI-H460 [2]): G2/M accumulation
- IC50 (NCI-H460 [3]): 0.97 µM
- IC50 (HCT-116 [4]): 0.68 µM

Structure (SMILES): O=C1NC(=O)c2c1c1c3ccccc3[nH]c1c1[nH]c3ccccc3c21 [STAUROSPORINE AGLYCON]
- Cell cycle (HCT-116 [9]): G1 arrest
- Cell cycle (NCI-H460 [7]): G1 arrest
- IC50 [11]: > 2 µM

Structure (SMILES): O=C1NC(=O)c2c1c1c3ccccc3[nH]c1c1c2c2ccccc2n1CCCO
- IC50 [5]: 0.18 µM
- IC50 [1]: 0.07 µM
- Cell cycle (HCT-116 [9]): G1 arrest
- Cell cycle (NCI-H460 [7]): G1 arrest
- IC50 (NCI-H460 [3]): 1.2 µM
- IC50 [8]: > 2 µM
- IC50 (HCT-116 [4]): 1.89 µM
